ChEMBL document CHEMBL2331122, “Cytotoxic polyketide derivatives from the South China Sea sponge Plakortis simplex” (J Nat Prod, 2013)
Counter-ions that a name gives are not always drawn.

How the values were obtained:
Bel-7402 = test: Cytotoxicity against human Bel7402 cells after 72 hrs by MTT assay; assay type: functional, cell-based; conditions: Bel-7402, 72 h
How it was run: (§1)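 Human tumour cells plated 24 h ahead, then exposed continuously to a range of compound concentrations for 72 h. Viability read by MTT. Adriamycin served as positive control. IC50 is the concentration giving 50% inhibition of control growth. Three independent experiments, each in triplicate.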

HeLa = test: Cytotoxicity against human HeLa cells after 72 hrs by MTT assay; assay type: functional, cell-based; how it was run: as §1
K562 = test: Cytotoxicity against human K562 cells after 72 hrs by MTT assay; assay type: functional, cell-based; conditions: K562, 72 h
How it was run: (§2)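 Human tumour cells plated 24 h ahead, then exposed continuously to a range of compound concentrations for 72 h. Viability read by MTT. Adriamycin served as positive control. Three independent experiments, each in triplicate.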

A549 = test: Cytotoxicity against human A549 cells after 72 hrs by MTT assay; assay type: functional, cell-based; conditions: A549, 72 h; how it was run: as §2
[1] = biological target: Hepatocyte growth factor receptor (Homo sapiens) (UniProt P08581); test: Inhibition of c-Met (unknown origin) at 10 uM after 60 mins by ELISA relative to control
Sequence of Hepatocyte growth factor receptor (Homo sapiens) (P08581 whole entry): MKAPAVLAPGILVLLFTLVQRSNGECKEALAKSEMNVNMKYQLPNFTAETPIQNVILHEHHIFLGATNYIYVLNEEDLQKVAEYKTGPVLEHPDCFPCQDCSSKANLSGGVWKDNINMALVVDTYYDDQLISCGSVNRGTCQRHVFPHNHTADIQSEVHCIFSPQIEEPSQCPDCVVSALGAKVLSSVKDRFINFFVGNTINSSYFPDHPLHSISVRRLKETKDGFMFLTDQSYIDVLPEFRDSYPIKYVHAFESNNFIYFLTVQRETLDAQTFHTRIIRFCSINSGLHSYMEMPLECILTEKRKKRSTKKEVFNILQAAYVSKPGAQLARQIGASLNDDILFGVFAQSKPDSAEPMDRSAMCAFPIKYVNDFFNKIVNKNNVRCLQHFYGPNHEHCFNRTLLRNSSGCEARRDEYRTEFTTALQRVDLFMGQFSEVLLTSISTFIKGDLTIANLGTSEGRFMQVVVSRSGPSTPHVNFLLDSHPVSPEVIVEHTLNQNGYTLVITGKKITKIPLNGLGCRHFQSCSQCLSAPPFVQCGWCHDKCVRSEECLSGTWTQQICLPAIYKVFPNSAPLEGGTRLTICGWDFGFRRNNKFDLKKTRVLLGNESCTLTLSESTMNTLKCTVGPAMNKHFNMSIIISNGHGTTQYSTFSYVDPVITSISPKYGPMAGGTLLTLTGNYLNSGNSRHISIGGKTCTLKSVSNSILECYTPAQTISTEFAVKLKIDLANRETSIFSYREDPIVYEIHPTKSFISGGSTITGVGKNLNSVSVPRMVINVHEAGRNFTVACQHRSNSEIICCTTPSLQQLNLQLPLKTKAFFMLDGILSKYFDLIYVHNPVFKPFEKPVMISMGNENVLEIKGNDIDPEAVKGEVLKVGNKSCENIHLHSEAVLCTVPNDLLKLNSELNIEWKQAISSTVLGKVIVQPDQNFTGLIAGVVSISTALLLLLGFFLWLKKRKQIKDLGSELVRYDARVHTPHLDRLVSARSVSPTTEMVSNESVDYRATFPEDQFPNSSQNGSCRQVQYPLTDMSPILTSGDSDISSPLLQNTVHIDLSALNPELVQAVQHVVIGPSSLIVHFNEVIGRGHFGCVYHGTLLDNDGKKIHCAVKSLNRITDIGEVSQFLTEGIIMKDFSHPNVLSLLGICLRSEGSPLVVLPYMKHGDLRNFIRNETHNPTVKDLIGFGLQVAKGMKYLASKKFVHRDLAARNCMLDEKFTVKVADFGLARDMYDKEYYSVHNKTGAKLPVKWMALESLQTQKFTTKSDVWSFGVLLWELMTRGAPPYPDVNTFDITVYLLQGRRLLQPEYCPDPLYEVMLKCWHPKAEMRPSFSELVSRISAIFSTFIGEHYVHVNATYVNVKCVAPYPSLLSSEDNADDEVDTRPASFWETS
How it was run: (§3)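 ELISA tyrosine kinase assay. Compounds added in DMSO (1% v/v), which was also the negative control; SU11274 (1 μM) was the positive control. Reaction run 60 min at 37 °C. pTyr detected by PY99 plus HRP anti-mouse IgG (30 min, 37 °C), developed with OPD/H2O2, read at 490 nm. Percent inhibition calculated.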

[2] = biological target: Hepatocyte growth factor receptor (Homo sapiens) (UniProt P08581); test: Inhibition of c-Met (unknown origin) at 1 uM after 60 mins by ELISA relative to control; how it was run: as §3

Structure (SMILES)	IC50 (Bel-7402) [µM]	IC50 (HeLa) [µM]	IC50 (K562) [µM]	IC50 (A549) [µM]	inhibition [1] [%]	inhibition [2] [%]
CCCC[C@H](CC)C[C@]1(CC)C=C(CC)/C(=C/C(=O)OC)O1	> 100	4.2	5.3	> 100	–	–
CC/C=C/[C@H](CC)C[C@]1(CC)C=C(CC)/C(=C/C(=O)OC)O1	> 100	2.6	0.8	> 100	–	–
COc1cccc2c1C(=O)c1c(O)c3c(c(O)c1C2=O)C[C@@](O)(C(=O)CO)C[C@@H]3O[C@H]1C[C@H](N)[C@H](O)[C@H](C)O1 [DOXORUBICIN HYDROCHLORIDE]	–	0.6	–	–	–	–
CCCCC(C)Cc1cc(CC)c(CC(=O)O)o1 (configuration not stated) [PLAKORSIN D]	> 100	> 100	> 100	> 100	–	–
CCCCC(C)C[C@]1(CC)O[C@H]1[C@]1(CC)C=CC(=O)O1 (some centres not stated) [PLAKORTOXIDE A]	> 100	31.5	> 50	> 100	–	–
CCCCC(CC)C[C@]1(CC)O[C@H]1[C@]1(CC)C=CC(=O)O1 (some centres not stated) [PLAKORTOXIDE B]	> 100	> 50	> 100	> 100	–	–
CCCCC(C)C/C(=C\[C@@]1(CC)OC(=O)C[C@@H]1O)CC (some centres not stated) [SIMPLEXOLIDE B]	> 100	4.7	2.2	> 100	–	–
CCCCC(C)C/C(=C/[C@@]1(CC)OC(=O)C[C@@H]1O)CC (some centres not stated) [SIMPLEXOLIDE E]	> 100	31.2	49.2	> 100	–	–
CC/C=C/[C@H]1C[C@](O)(CC)[C@@H]([C@]2(CC)OC(=O)C[C@@H]2O)[C@@H]1C [SIMPLEXTONE C]	> 100	29	19.4	40.4	57.4	34.3
CCC[C@@H]1[C@@H](C)C[C@](O)(CC)[C@H]1[C@]1(CC)OC(=O)C[C@@H]1O [SIMPLEXTONE D]	> 100	> 50	> 100	> 100	–	–
CCCCC(C)CC(O)(/C=C(/CC)[C@@H](O)CC(=O)OC)CC (some centres not stated) [WOODYLIDE A]	> 100	15.5	23.8	29.3	–	–
CCCCC(CC)CC(O)(/C=C(/CC)[C@@H](O)CC(=O)OC)CC (some centres not stated) [WOODYLIDE B]	> 100	15.9	20	23.6	–	–
